Data as given in ChEMBL document CHEMBL1148577, “Discovery of benzylidenebenzofuran-3(2H)-one (aurones) as inhibitors of tyrosinase derived from human melanocytes” (J Med Chem, 2006).

Assays:
[1] = molecular target: T1, Tyrosinase (Homo sapiens) (UniProt P14679); experiment: Inhibition of tyrosinase in human melanocytes at 0.1 mM; format: cell-based
T1 sequence (whole entry): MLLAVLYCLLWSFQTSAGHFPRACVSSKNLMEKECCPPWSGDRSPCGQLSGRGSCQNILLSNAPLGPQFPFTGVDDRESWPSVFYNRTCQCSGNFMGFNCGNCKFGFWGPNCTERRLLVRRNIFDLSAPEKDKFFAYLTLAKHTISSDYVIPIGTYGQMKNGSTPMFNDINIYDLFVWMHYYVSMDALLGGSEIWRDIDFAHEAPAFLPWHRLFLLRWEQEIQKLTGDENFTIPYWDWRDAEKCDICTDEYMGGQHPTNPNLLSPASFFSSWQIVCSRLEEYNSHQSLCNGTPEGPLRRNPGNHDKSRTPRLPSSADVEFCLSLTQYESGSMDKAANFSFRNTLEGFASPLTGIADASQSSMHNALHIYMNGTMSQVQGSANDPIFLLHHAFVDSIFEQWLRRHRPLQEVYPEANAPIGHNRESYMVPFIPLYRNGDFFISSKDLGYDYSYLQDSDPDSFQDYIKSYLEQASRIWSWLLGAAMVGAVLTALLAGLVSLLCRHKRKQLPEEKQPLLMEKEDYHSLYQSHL

[2] = molecular target: T2, Tyrosinase (Homo sapiens, UniProt P14679); experiment: Inhibitory activity against tyrosinase in human melanocytes; format: cell-based
T2 sequence (P14679 whole entry): T1 sequence (whole entry)

[3] = molecular target: T1, Tyrosinase (Homo sapiens); experiment: Inhibition of tyrosinase in human white skin melanocytes at 0.1 mM; format: cell-based
[4] = molecular target: T1, Tyrosinase (Homo sapiens); experiment: Inhibition of tyrosinase in human dark skin melanocytes at 0.1 mM; format: cell-based
[5] = molecular target: T1, Tyrosinase (Homo sapiens); experiment: Inhibition of tyrosinase in human black skin melanocytes at 0.1 mM; format: cell-based
[6] = molecular target: T1, Tyrosinase (Homo sapiens); experiment: Inhibition of tyrosinase in human white skin melanocytes at 0.01 mM; format: cell-based
[7] = molecular target: T1, Tyrosinase (Homo sapiens); experiment: Inhibition of tyrosinase in human dark skin melanocytes at 0.01 mM; format: cell-based
[8] = molecular target: T1, Tyrosinase (Homo sapiens); experiment: Inhibition of tyrosinase in human black skin melanocytes at 0.01 mM; format: cell-based
[9] = tested on: Rattus norvegicus; experiment: Oral toxicity in rats administered at 5 g/kg, po; format: organism-based; conditions: in vivo, 5000 mg/kg
Method in brief: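 Acute oral toxicity following OECD 423 acute toxic class method in six female rats. Single dose of 5 g/kg test preparation (10% in xanthane gel). Six female controls received distilled water 2000 mg/kg. Daily observation for 14 days for mortality and signs of toxicity. GHS classification.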

Structure (SMILES)	inhibition [1] [%]	other results
CC(C)(C)c1ccc(/C=C2\Oc3cc(O)cc(O)c3C2=O)cc1	0	–
O=C1/C(=C/c2ccccc2)Oc2cc(O)cc(O)c21	3	–
CCc1ccccc1/C=C1\Oc2cc(O)cc(O)c2C1=O	0	–
COc1cc(/C=C2\Oc3cc(O)cc(O)c3C2=O)ccc1O	4	–
O=C1/C(=C/c2ccccc2O)Oc2cc(O)cc(O)c21	4	–

More lines, main results first:

inhibition [1] [%]	Structure (SMILES)	other results
5	CCOc1ccc(/C=C2\Oc3cc(O)cc(O)c3C2=O)cc1	–
75	O=C1/C(=C/c2ccc(O)cc2)Oc2cc(O)cc(O)c21	IC50 [2]: 38 µM; inhibition [3]: 75%; inhibition [4]: 67%; inhibition [5]: 66%; inhibition [6]: 38%; inhibition [7]: 32%; inhibition [8]: 39%; Activity [9]: Non-toxic
5	CCCc1ccc(/C=C2\Oc3cc(O)cc(O)c3C2=O)cc1	–
39	O=C1/C(=C/c2ccc(O)cc2)Oc2ccccc21	–
11	COc1ccc(/C=C2\Oc3cc(O)cc(O)c3C2=O)cc1	–
0	O=C1/C(=C/c2ccccc2)Oc2cc(O)ccc21	–
0	CCc1ccc(/C=C2\Oc3cc(O)ccc3C2=O)cc1	–
